SENP7 inh = SENP7 protease inhibition | inhibition, % at 5 µM | AID 434973 | 330,000 compounds, 1.5% hits | recombinant SENP7, Z-RLRGG-aminoluciferin luminescence, 40 min;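 active = inhibition above about 50% at the single test dose, limit read from the data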;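 also: plate controls were DMSO with enzyme for no effect and no enzyme buffer wells for full effect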
Target sequence (Q9BQF6 706-1050 limits assumed): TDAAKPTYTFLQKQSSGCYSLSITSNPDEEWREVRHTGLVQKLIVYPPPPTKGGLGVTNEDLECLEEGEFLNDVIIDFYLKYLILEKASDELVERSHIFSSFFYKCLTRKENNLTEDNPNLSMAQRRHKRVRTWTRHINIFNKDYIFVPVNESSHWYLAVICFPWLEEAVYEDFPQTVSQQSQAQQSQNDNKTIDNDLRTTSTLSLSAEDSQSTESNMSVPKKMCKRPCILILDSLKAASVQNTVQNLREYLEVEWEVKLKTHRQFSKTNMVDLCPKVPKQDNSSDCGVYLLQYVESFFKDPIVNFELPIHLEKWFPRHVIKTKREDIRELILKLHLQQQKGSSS
SENP8 block-1 = SENP8 protease inhibition; Q96LD8; purified SENP8, Z-RLRGG-aminoluciferin cleavage, luminescence; inhibition, % at 10 µM; 330,000 compounds, 1.2% hits; AID 2540; in the data active = inhibition above about 50%
SENP6 block = SENP6 protease inhibition; Q9GZR1; Recombinant SENP6 catalytic domain, aminoluciferin luminescence; inhibition, % at 10 µM; 330,000 compounds, 1.8% hits; AID 2599;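 active = inhibition above about 50% at the single tested dose, limit read from the data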;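 also: plate controls were DMSO wells with enzyme for no effect and DMSO wells lacking enzyme for full effect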
SENP8 block-2 = blocks human SENP8 cleavage of Nedd8 substrate; inhibition, % at 20 µM; recombinant SENP8, Nedd8 substrate fluorescence; 360,000 compounds, 0.64% hits; Q96LD8; AID 602440; in the data active = inhibition mostly above about 40%, no sharp cut-off; inactive = mostly below about 27%
SENP1 FRET inh = inhibitors of human SENP1 SUMO protease catalytic domain; Q9P0U3; recombinant SENP1 catalytic domain, CyPet-SUMO1-YPet FRET cleavage; inhibition, % at 10 µM; 360,000 compounds, 0.21% hits;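 active = inhibition at least 30% at 10 µM, raw YFP signal under a set limit, fluorescence ratio 0.5 to 1.5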;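 also: 0% = enzyme with DMSO and 100% = no enzyme wells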
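Compound: 10 µM single point, 0.5% DMSO; Test system: hSENP1 catalytic domain, recombinant; Timing: 50 min reaction at room temperature; Technique: FRET, CFP and YFP emission; Control set: no-enzyme wells low, DMSO-plus-enzyme wells high control.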
An asterisk follows results filed as active; nt = no result shown. A selection: hits, their analogues and other compounds. The true share with any hit is near 2.5%.

SMILES	SENP7 inh	SENP8 block-1	SENP6 block	SENP8 block-2	SENP1 FRET inh
Cc1ccc2c(c1)N=C(c1ccccc1)CC(C(Cl)Cl)=N2	1	53*	74*	-171	-50
COc1ccc(N/N=C(\C=N\O)C(=O)c2ccc(OC)cc2)cc1	5	-3	-26	44*	5
Cc1[nH]n(-c2cccc3ccccc23)c(=O)c1/C=N/NC(=O)c1cccc([N+](=O)[O-])c1	11	3	15	8	2
COc1ccc(NC(=O)/C=C/C(=O)O)c([N+](=O)[O-])c1	-6	2	4	17	3
COc1ccc(NC(=S)Nc2cccc([N+](=O)[O-])c2)cc1	-3	-1	-2	5	2
O=C(NC1=C(Nc2ccc(Cl)cc2)C(=O)c2ccccc2C1=O)c1ccccc1	13	11	12	52*	1
COc1ccc(NC(=O)Nc2ccc(F)c(Cl)c2)cc1	51*	9	-5	14	0
COC1=CC(=O)OC(c2cccc([N+](=O)[O-])c2)C1 (stereo not given)	nt	nt	nt	20	2
Cc1[nH]n(-c2ccc(Cl)cc2)c(=O)c1N=Nc1cccnc1	9	-7	-21	43*	0
Cc1ccc(NS(=O)(=O)c2cc([N+](=O)[O-])ccc2NNC(=S)Nc2cccc(Cl)c2)c(C)c1	nt	nt	nt	35	54*
CCOc1ccc(-c2nc(C)c(C(C)=O)n2O)cc1	-14	-1	0	14	1
CC(=O)c1ccc(NC(=O)c2cc3ccccc3o2)cc1	3	-19	-4	8	0
CCCn1c(=O)c(C(=O)OCC)c(O)c2cc(Br)ccc21	2	3	5	6	3
Cc1ccc(S(=O)(=O)/N=C2\C=C(Nc3cccc(C(=O)O)c3)C(=O)c3ccccc32)cc1	64*	93*	91*	83*	-1
O=C1C=C(Nc2cccc3cccnc23)c2ccccc2C1=O	9	10	33	43*	-21
N=C1C=CC=C2C1=NC1(CCCCC1)N2O	1	10	11	36*	4
Cc1cccc(NC(=O)C2Cc3ccccc3O/C2=N\O)c1 (stereo not given)	5	5	6	21	-1
Cc1ccc(S(=O)(=O)N2CCC(C(=O)NNC(=O)c3ccc(F)cc3)CC2)cc1	-6	0	4	2	-3
NC(=S)N=Nc1c(O)n(CCCl)c2ccccc12	4	-5	-10	36	2
O=C1C=C(N2CCOCC2)c2ccccc2C1=O	90*	94*	90*	-150	0
O=C(N/N=C\c1ccc(Oc2ccccc2)cc1)c1csnn1	77*	71*	75*	0	2
Cc1c(C(=O)NCc2ccc3c(c2)cc(C)n3C)cccc1[N+](=O)[O-]	-3	-10	-10	-7	1
COC(=O)N1CCCCC1c1cc(C(=O)Nc2ccc(OC)cc2C)no1 (stereo not given)	nt	nt	nt	17	0
O=C(CCNS(=O)(=O)c1ccccc1)OCc1ccc([N+](=O)[O-])cc1	nt	nt	nt	18	1
NS(=O)(=O)c1ccc(N/N=C/c2ccc(O)cc2O)c([N+](=O)[O-])c1	3	3	3	54*	6
SMILES	SENP7 inh	SENP8 block-1	SENP6 block	SENP8 block-2	SENP1 FRET inh
O=C(O)CCNc1cc(N2CCN(C(=O)c3ccco3)CC2)c2noc3c2c1C(=O)c1ccccc1-3	35	36	51*	70*	99
O=[N+]([O-])c1c(Nc2ccccn2)cc(Cl)c2nonc12	95*	43	87*	68*	-2
N#Cc1cc2nc(O)c(O)nc2cc1[N+](=O)[O-]	6	10	-3	12	-1
CC(=O)[C@H]1[C@@H]2C(=O)N(c3cccc(Cl)c3)C(=O)[C@@H]2[C@H]2c3ccccc3C=CN21	34	27	53*	-198	-18
CCn1cc(C(=O)NCCCN2CCN(C)CC2)c(=O)c2cc(S(=O)(=O)N3CCc4ccccc4C3)ccc21	4	-4	-16	5	-1
CC(=O)[C@@H]1[C@@H]2C(=O)N(C3CCCCC3)C(=O)[C@@H]2C2c3ccccc3C=CN21 (stereo not given in full)	30	28	55*	nt	nt
CN1CCN(c2ccc(Cl)cc2NC(=O)CCN2C(=O)c3ccccc3C2=O)CC1	-3	-4	6	1	-14
COc1ccc(/C=C/c2nc3ccccc3n2Cc2ccc(OC)c(OC)c2)cc1	-2	40	47	-375	3
O=c1c2c([nH]c3ccc(Br)cc13)CCCC2	3	3	-6	1	-13

Screens deposited in PubChem BioAssay by Sanford-Burnham Center for Chemical Genomics.
